This is one part of a sample in which hits are shown more often than they occur.
697 NFkB inh = inhibitors of the PMA/ionomycin-induced NF-kB reporter in 697 B cells; 697 B-cell NF-kB luciferase reporter, 16 h; inhibition, % at 4 µM; 330,000 tested, 0.33% active; AID 435022; in the data active means inhibition above about 35%
Jurkat NFkB inh = lowers PMA/ionomycin-induced NF-kB signal in Jurkat cells. AID 435003. inhibition, % at 4 µM. 330,000 tested, 0.53% active. PMA/ionomycin-induced NF-kB luciferase reporter, luminescence; in the data active means inhibition above about 50%
CHOP UPR activ = apoptotic UPR (CHOP) activation; AID 449763; activation, % at 10 µM; CHO-CHOP luciferase reporter, luminescence; percent of tunicamycin response over DMSO baseline; 330,000 tested, 0.34% active;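 active means at 10 µM dose, activation of 40% or more, normalized to positive control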;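 further: 100% = tunicamycin at 10 µg/mL and 0% = DMSO alone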
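System: CHO-CHOP luciferase reporter cell line | Buffer or medium: F12 medium containing 10% fetal bovine serum | Doses: One dose, 10 µM in 0.5% DMSO | Times: 6 h compound exposure at 37 °C after overnight seeding | Signal: Luciferase luminescence | Read-out: % activation vs tunicamycin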
CHOP inh = blocks CHOP induction under ER stress. CHO-K1 CHOP-promoter luciferase, tunicamycin-induced, 15-18 h. inhibition, % at 10 µM. 220,000 tested, 3.8% active. AID 2732;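 active means compounds that reduced the stress-induced luciferase reporter signal by more than about 70% of percent inhibition, limit read from the data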;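 further: 0% = tunicamycin plus vehicle and 100% = wells without tunicamycin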
UPR XBP1 act = activators of adaptive arm of unfolded protein response (XBP1); CHO-XBP1 luciferase reporter, IRE1-XBP1 UPR activation, luminescence; percent of tunicamycin response, DMSO as zero; activation, % at 20 µM; 330,000 tested, 0.33% active;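 active means versus positive control, 20 µM dose yields 30% or more activation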;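 further: 100% = tunicamycin at 10 µg/mL and 0% = DMSO only wells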
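Material: CHO cell line with stable XBP1 luciferase reporter; schedule: 16-18 h cell attachment at 37 °C, then 6 h compound exposure; signal: glow luminescence from Steady-Glo reagent; medium: serum-containing F12 medium, 10% FBS; benchmarks: tunicamycin 10 µg/mL and vehicle-only wells; read-out: percent activation relative to tunicamycin reference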
Active calls of the source: *; . = not tested or not shown.

SMILES | 697 NFkB inh | Jurkat NFkB inh | CHOP UPR activ | CHOP inh | UPR XBP1 act
O=C(N/N=C\c1c(O)ccc2ccccc12)c1ccc(O)cc1 | -8 | 6 | -4 | . | 2
S=C(Nc1ccc(Oc2ccccc2)cc1)NC1CCCCC1 | 0 | -1 | 0 | 75* | -1
O=C(Cc1cccs1)Nc1nnc(SCc2ccc(Br)cc2)s1 | 11 | -5 | -1 | 76* | 0
O=c1cc(N=Nc2ccc(Cl)cc2)[nH]c(=O)[nH]1 | . | . | . | 105* | .
COc1ccc2[nH]c(-c3cccc(F)c3)cc(=O)c2c1 | -98 | 37 | 3 | -56 | 20
CCC(SC1=NCCS1)C(=O)Nc1nnc(-c2ccccc2OC)s1 (centres undefined) | -4 | -3 | 2 | 86* | 2
COc1ccc(Cn2c(=O)[nH]c3cc(C(=O)N4CCN(Cc5ccccc5)CC4)ccc3c2=O)cc1 | -20 | 34 | -3 | 72* | -3
Cc1cc(C)cc(N=Cc2c(O)c3ccccc3oc2=O)c1 | 7 | -4 | 10 | 55 | 29
Cc1cc(Br)ccc1OCC(=O)N(Cc1nc(-c2ccccc2)no1)C(C)C | 17 | 11 | 1 | 95* | 1
O=C(CCCCn1c(=O)[nH]c2ccccc2c1=O)N1CCN(c2cccc(C(F)(F)F)c2)CC1 | -32 | 8 | 2 | 88* | 3
COc1ccc(-c2[nH]ncc2N=Nc2ccccc2)cc1 | -68 | -5 | 2 | 73* | 2
Cc1ccc(C)c(COc2coc(CN3CCN(C(=O)c4ccco4)CC3)cc2=O)c1 | 7 | 8 | -1 | . | -1
CC1(C)Cc2nc3sc4c(N(CCO)CCO)ncnc4c3cc2CO1 | -5 | -13 | 2 | -38 | 2
O=C(CCCSc1ccccc1)Nc1ccc(Cl)c(S(=O)(=O)N2CCOCC2)c1 | -17 | 24 | 1 | . | -1
CCOc1ccc(CNC(=S)N/N=C\c2ccc([N+](=O)[O-])cc2)cc1 | -20 | -10 | 0 | 46 | 6
COC(=O)c1c(NC(=O)COC(=O)CNC(=O)C2CCCCC2)sc(C)c1C | 10 | -23 | 0 | 78* | 2
CCOC(=O)C1=C(C)NC(=S)NC1c1ccc(-c2ccc(Cl)cc2)o1 (centres undefined) | 3 | 15 | 1 | 72* | -1
CCOc1ccc(Cn2nnc(C(=O)Nc3cc(OC)cc(OC)c3)c2N)cc1 | 3 | -26 | -2 | 38 | 0
COc1ccc(N2CCN(c3ncnc4c3cnn4-c3ccc(C)cc3C)CC2)cc1 | -15 | 37 | 4 | 74* | 0
S=c1[nH]nc(-c2cccs2)n1/N=C/c1cn(-c2ccccc2)nc1-c1cccs1 | -97 | -8 | 10 | 79* | 6
CCc1nc(N2CCC(C)CC2)c2oc3ccccc3c2n1 | -2 | 2 | 2 | 70* | 0
CCOc1ccc(S(=O)(=O)NCCC(=O)N(C)Cc2cccs2)cc1 | 15 | 1 | 0 | . | -3
CCOC(=O)C1(CC)CC(CSc2nc3ccccc3[nH]2)OC1=O (centres undefined) | 9 | -7 | 1 | -1 | -2
Cn1cc(C(c2ccccn2)c2cn(C)c3ccccc23)c2ccccc21 | -9 | 0 | -1 | 78* | 0
COc1cc(CNC2CCCC2)cc(Cl)c1OCc1ccccc1Cl | -2 | -1 | -2 | 74* | 14
SMILES | 697 NFkB inh | Jurkat NFkB inh | CHOP UPR activ | CHOP inh | UPR XBP1 act
C=CCn1c(SCC(=O)Nc2sccc2C(N)=O)nc2ccccc2c1=O | -5 | 17 | 0 | 51 | 3
COC(=O)c1ccc(NC(=O)Nc2ccc(F)c(Cl)c2)cc1 | 1 | -27 | 4 | 86* | 0
COc1ccc2c(c1OC)C(=O)OC2Nc1nc(-c2cc3cc(Br)ccc3oc2=O)cs1 (centres undefined) | -66 | -67 | 5 | 71* | 0
O=C(CN1CCN(c2ccccc2)CC1)Nc1ccc(OCc2ccccc2)cc1 | -53 | -11 | -3 | 86* | -1
N#C/C=C(/N)N1CCN(c2ccc(Cl)c(Cl)c2)CC1 | 0 | -16 | -1 | 80* | -4
Cc1cc(CNC(=O)COC(=O)C2CC3CCCC(C2)C3=O)cc(C)c1O (centres undefined) | 10 | 5 | -3 | . | -2
CCN1CCN(C(=O)C2CCCN(S(=O)(=O)c3cccc4nsnc34)C2)CC1 (centres undefined) | -45 | -11 | 2 | . | -1
CC[C@@]1(C(=O)OC)N[C@H](CN(C)C(=O)c2ccc(C)cc2)[C@@H]2C(=O)N(C)C(=O)[C@@H]21 | 10 | 2 | 1 | . | -2
CC[C@@]1(C(=O)OC)N[C@H](CN(C)C(=O)COC)[C@@H]2C(=O)N(C)C(=O)[C@@H]21 | -16 | -5 | 1 | . | 1
O=C(Nc1ccc2c(c1)OCO2)N1CCN(c2ccc(F)cc2)CC1 | -35 | -44 | 0 | 78* | -1
CC(C)CC(=O)OCC(=O)Nc1ccccc1Sc1ccccc1 | -5 | 0 | 0 | 84* | 2
CC(=C/c1ccc(C(C)C)cc1)/C=N/NC(=O)Cn1nc(C)cc1C | -30 | 7 | 3 | 66 | -2
COC(=O)Nc1nnc(-c2ccncc2)s1 | 2 | -8 | 1 | -5 | 1
Cc1ccc(S(=O)(=O)c2c(C)nn(C(C)(C)C)c2OC(=O)c2cccs2)cc1 | -5 | 25 | 1 | 72* | -5
CCOc1ccc(-c2nc(CSCC(=O)N3CCN(c4cccc(OC)c4)CC3)c(C)o2)cc1 | 12 | 21 | 4 | 74* | 1
CCCCn1c(N)c(N(CCC(C)C)C(=O)CC2CCCC2)c(=O)[nH]c1=O | 9 | 8 | 0 | . | -4
Cc1ccc(S(=O)(=O)N(CCC(=O)Nc2ccc(OC(F)(F)F)cc2)c2ccccc2)cc1 | 7 | 3 | 2 | 83* | -2
Cn1c(N)c(C(=O)COC(=O)[C@@H]2CCCN2S(=O)(=O)c2ccc(Cl)cc2)c(=O)n(C)c1=O | 14 | -2 | -1 | 11 | 2
COc1ccc(CN(C(=O)CN2C(=O)C(C)Oc3ccccc32)C2CCCC2)c(OC)c1 (centres undefined) | 4 | 3 | 0 | 71* | 2
O=P(OC1CCCCC1)(OC1CCCCC1)C(O)c1c(Cl)cccc1Cl (centres undefined) | 26 | -7 | -2 | 84* | 1
Cc1ccc(NC2=NCC(Cc3ccc(Br)cc3)S2)cc1 (centres undefined) | -4 | -5 | -2 | 74* | 3
CCc1nnc(NC(=O)CSc2nc(-c3ccccc3)c(-c3ccccc3)o2)s1 | 1 | 15 | -1 | 84* | 1
O=C(CSc1nc2ccccc2c(=O)[nH]1)c1ccccc1 | 0 | 6 | 2 | -12 | 1
C=CCOc1ccn(C)c(=O)n1 | 1 | 11 | 1 | -6 | 7
CSc1nc(-c2ccco2)nn1C(=O)c1ccc(C)cc1 | -9 | -1 | -1 | 80* | 3
CCN1CCN(c2ncnc3c2cnn3-c2ccc(C)cc2C)CC1 | 16 | 6 | -3 | -10 | 1

Compound activity from PubChem BioAssay.
